This is an account of results in ChEMBL document CHEMBL4177769, “Highly Selective and Potent Ectonucleotide Pyrophosphatase-1 (NPP1) Inhibitors Based on Uridine 5'-Pα,α-Dithiophosphate Analogues” (J Med Chem, 2018).

Molecules are shown by their SMILES. Activity calls are given as the source filed them. No cut-off for these calls is given here.

The target in data set [1] is P2Y purinoceptor 2 (Homo sapiens) (UniProt P41231). In words: Agonist activity at recombinant human P2RY2 expressed in AD293 cells assessed as increase in intracellular calcium levels by Fluo-4/AM dye-based spectrofluorometer. The format is functional, cell-based. The essentials: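 Human P2Y2, P2Y4 or P2Y6 receptor stably expressed in AD293 cells. Compound at 100 μM. Agonism read as change in intracellular calcium (Δ[Ca2+]i), with UDP or UTP as control.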

A short description of data set [2]: Stability of the compound assessed as air oxidation at room temperature at 1.8 mM after 3 weeks by 31P NMR method. The format is physicochemical. The following applies: 504 h, 1800 µM.
Data set [3] concerns the target P2Y purinoceptor 6 (Homo sapiens) (UniProt Q15077). Kind of data set: Agonist activity at recombinant human P2RY6 expressed in AD293 cells assessed as increase in intracellular IP1 levels. The format is functional, cell-based. The essentials:
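Human P2Y6 receptor stably expressed in AD293 cells. Compound at 100 μM. Gq activation read as accumulation of inositol 1-phosphate (IP1).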

For data set [4], the target named is T1, Ectonucleoside triphosphate diphosphohydrolase 8 (Homo sapiens) (UniProt Q5MY95).
T1 sequence (whole entry): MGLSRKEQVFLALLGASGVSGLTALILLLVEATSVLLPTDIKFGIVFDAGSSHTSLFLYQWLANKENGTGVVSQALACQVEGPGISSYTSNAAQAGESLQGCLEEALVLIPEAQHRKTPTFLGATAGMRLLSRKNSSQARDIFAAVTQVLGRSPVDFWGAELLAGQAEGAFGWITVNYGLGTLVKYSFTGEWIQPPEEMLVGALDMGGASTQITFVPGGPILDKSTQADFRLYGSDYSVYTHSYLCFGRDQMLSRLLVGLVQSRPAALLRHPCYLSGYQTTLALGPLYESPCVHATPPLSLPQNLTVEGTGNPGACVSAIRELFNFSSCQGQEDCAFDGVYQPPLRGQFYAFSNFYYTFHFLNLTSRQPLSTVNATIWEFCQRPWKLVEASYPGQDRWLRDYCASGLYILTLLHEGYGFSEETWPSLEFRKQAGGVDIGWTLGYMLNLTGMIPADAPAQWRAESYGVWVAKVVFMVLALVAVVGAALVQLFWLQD
In words: Inhibition of human NTPDase8 at 100 uM using ATP as substrate preincubated for 3 mins followed by substrate addition measured after 10 mins by malachite green reagent-based assay. The essentials: (§1)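 Compound at 100 μM, 3 min preincubation, 100 μM ATP, 10 min. Stopped with malachite green; Pi read at 630 nm. Blank with enzyme added after stop subtracted. Activity with ATP alone taken as 100%.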

In data set [5] the target is T2, Ectonucleotide pyrophosphatase/phosphodiesterase family member 3 (Homo sapiens) (UniProt O14638).
T2 sequence (whole entry): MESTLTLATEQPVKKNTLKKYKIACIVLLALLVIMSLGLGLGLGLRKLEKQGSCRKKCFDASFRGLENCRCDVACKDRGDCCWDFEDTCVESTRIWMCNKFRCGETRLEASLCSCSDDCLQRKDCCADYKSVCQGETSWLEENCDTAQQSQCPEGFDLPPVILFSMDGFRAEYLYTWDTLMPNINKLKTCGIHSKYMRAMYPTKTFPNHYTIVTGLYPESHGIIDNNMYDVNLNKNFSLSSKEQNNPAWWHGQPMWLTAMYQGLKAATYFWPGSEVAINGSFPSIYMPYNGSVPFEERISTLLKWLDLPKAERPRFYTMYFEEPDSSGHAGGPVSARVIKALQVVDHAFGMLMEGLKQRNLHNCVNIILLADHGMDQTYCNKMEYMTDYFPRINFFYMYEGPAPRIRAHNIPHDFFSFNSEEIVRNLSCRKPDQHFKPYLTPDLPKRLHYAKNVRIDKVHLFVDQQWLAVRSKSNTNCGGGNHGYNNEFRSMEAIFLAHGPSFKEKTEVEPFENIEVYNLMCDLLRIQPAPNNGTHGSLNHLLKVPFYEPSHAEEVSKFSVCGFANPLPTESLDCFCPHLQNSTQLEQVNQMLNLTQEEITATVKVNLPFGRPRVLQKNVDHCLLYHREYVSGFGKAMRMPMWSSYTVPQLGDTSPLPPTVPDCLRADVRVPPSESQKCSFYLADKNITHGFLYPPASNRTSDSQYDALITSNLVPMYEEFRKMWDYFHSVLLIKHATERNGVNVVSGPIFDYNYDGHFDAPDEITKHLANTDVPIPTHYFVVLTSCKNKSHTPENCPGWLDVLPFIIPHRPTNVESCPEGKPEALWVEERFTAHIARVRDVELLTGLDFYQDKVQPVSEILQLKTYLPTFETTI
Kind of data set: Inhibition of human NPP3 at 100 uM using pNP-TMP as substrate preincubated for 3 mins followed by substrate addition measured after 15 mins. The essentials:
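Human NPP1 (4−5 μg) or NPP3 (12−14 μg) cell lysate in mM 1 CaCl2, 140 NaCl, 5 KCl, 50 Tris pH 8.5, 37 °C. Compound at 100 μM, 3 min preincubation, 100 μM pNP-TMP substrate. p-Nitrophenol read at 405 nm after 15 min. Blank with enzyme added at end subtracted. Activity without compound taken as 100%. At least two independent experiments in triplicate.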

Data set [6] is described as follows: Drug metabolism at 2 mM at basic pH after 5 days by 31P NMR method. The format is physicochemical. The settings on record: read-out: Drug metabolism.
The nature of data set [7]: Drug metabolism at 2 mM at acidic pH after 5 days by 31P NMR method. The format is physicochemical. The following applies: read-out: Drug metabolism.
In data set [8] the target is T3, Ectonucleoside triphosphate diphosphohydrolase 3 (Homo sapiens) (UniProt O75355).
T3 sequence (whole entry): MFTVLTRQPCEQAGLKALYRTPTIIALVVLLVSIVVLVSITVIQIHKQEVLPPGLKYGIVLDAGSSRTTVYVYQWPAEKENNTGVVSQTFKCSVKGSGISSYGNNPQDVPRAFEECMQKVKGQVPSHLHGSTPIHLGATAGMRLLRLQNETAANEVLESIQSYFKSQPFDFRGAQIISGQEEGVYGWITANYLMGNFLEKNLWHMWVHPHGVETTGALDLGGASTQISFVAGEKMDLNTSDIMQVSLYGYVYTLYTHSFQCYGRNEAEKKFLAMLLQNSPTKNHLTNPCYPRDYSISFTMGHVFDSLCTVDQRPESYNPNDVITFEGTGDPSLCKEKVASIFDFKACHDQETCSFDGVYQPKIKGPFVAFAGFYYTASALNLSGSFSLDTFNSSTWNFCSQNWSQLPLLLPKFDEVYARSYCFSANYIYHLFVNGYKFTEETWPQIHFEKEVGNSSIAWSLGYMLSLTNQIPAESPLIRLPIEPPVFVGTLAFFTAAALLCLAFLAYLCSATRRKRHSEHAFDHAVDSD
In words: Inhibition of human NTPDase3 at 100 uM using ATP as substrate preincubated for 3 mins followed by substrate addition measured after 10 mins by malachite green reagent-based assay. The essentials:
as §1

A short description of data set [9]: Drug level treated with UTP 5'-O-Palpha,alpha-dithiophosphate at 2 mM at pH 1.7 at room temperature after 23 days by 31P NMR method. The format is physicochemical. The settings on record: pH 1.7, 552 h, 2000 µM.
The nature of data set [10]: Drug level treated with UTP 5'-O-Palpha,alpha-dithiophosphate at 2 mM at pH 11.7 at room temperature after 25 days by 31P NMR method. The format is physicochemical. The following applies: pH 11.7, 600 h, 2000 µM.

Chain of P2Y purinoceptor 6 (Homo sapiens) (Q15077 whole entry): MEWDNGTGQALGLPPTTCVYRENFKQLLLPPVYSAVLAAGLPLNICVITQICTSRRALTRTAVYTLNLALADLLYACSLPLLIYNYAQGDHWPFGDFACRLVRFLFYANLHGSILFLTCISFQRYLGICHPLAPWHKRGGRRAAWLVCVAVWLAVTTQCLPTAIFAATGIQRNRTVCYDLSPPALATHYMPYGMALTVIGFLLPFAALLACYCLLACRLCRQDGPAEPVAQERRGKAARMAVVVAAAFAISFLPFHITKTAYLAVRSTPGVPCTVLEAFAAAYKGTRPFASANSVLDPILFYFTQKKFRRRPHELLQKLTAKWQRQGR
Chain of P2Y purinoceptor 2 (Homo sapiens) (P41231 whole entry): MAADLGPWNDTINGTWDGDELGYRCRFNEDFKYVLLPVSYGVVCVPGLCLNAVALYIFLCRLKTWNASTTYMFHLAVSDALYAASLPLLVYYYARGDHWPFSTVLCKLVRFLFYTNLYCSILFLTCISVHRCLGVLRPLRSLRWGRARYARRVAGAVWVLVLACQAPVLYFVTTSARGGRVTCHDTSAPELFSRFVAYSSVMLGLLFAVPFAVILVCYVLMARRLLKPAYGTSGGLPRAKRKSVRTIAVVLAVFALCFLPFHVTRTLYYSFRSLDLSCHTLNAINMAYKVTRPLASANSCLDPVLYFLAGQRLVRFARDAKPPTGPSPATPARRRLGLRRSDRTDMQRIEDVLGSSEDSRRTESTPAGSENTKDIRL

For `O=c1ccn([C@@H]2O[C@H](COP(=S)(S)OP(=O)(O)CP(=O)(O)O)[C@@H](O)[C@H]2O)c(=O)[nH]1` (some centres not stated), the outcome in data set [1] and in [3] was inactive. Moreover, the Stability entry in data set [2] is “Stable”. The inhibition in data set [4] was determined as 15%; in [5], 21%; in [8] it was 15%. The degraded at 120 h, 2000 µM in data set [6] came out at 8%; in data set [7] it was 2%.

As to `O=c1ccn([C@@H]2O[C@H](COP(=S)(S)OP(=O)(O)O)[C@@H](O)[C@H]2O)c(=O)[nH]1` (some centres not stated), the outcome in data set [1] was inactive. In addition, the Drug metabolism entry in data set [9] and in data set [10] was “Metabolite_Detected” in each case. In addition, the outcome in [3] was Active. The values for the inhibition in data set [4], in data set [5] and in data set [8] were 15%, 21% and 15%, respectively.

`O=c1ccn([C@@H]2O[C@H](COP(=S)(S)OP(=O)(O)OP(=O)(O)O)[C@@H](O)[C@H]2O)c(=O)[nH]1` (some centres not stated): the result in data set [1] was inactive. For the same compound, the Stability result in data set [2] was “Stable”. Besides, the outcome in data set [3] was Active. Further, the inhibition entry in [4] and in [8] was “inactive” each time. Also, the values for the degraded at 120 h, 2000 µM in data set [6] and in data set [7] were 13% and 11%, respectively.
